Assay results pooled from the literature.
Lines come from different studies, so protocols differ.
Read-out: microbial growth

With `O=C1NC(=S)N/C1=C\c1c2ccccc2c(-c2ccc(N(c3ccccc3)c3ccccc3)cc2)c2ccccc12` the MIC was > 1000 µg/mL (Streptococcus pyogenes; broth dilution; ATCC19615).
`CCCCCCC/C=C/C(=O)N1C(=O)/C(=C(\O)c2ccncc2)C(=O)C1CC(C)C` (stereo not drawn) has an MIC of 200 µg/mL (Stenotrophomonas maltophilia; ATCC13637).
With `O=C1NC(=S)S/C1=C\c1c2ccccc2c(-c2ccc(N(c3ccccc3)c3ccccc3)cc2)c2ccccc12` the MIC was > 1000 µg/mL (Streptococcus pyogenes; broth dilution; ATCC19615).
With `O=c1[nH]c(NCc2ccc(Cl)c(Cl)c2)nc2ncn(CCN3CCOCC3)c12` the MIC was > 32 µg/mL (Bifidobacterium; agar dilution; 48 h).
The MIC of `CCCCCCC/C=C/C(=O)N1C(=O)/C(=C(\O)C2CCNCC2)C(=O)C1CC(C)C` (stereo not drawn) is reported as 25 µg/mL (Stenotrophomonas maltophilia; ATCC13637).
With `CC(C)Oc1c(NC(=O)c2ccc(NC(=O)[C@H](CC(N)=O)NC(=O)c3ccc(NC(=O)c4ccc(C#N)cn4)cc3)cc2)ccc(C(=O)Nc2ccc(C(=O)O)cc2)c1O` the MIC was 0.25 µg/mL (Klebsiella aerogenes; DSM30053).
With `CCCCCCC/C=C/C(=O)N1C(=O)/C(=C(\O)c2ccc(O)cc2)C(=O)C1CC(C)C` (stereo not drawn) the MIC was 200 µg/mL (Stenotrophomonas maltophilia; ATCC13637).
The MIC of `CCc1cc(Nc2cc(=O)n(CCCCO)c(=O)[nH]2)ccc1C` is reported as > 32 µg/mL (Bifidobacterium; agar dilution; 48 h).
`O=C(O)c1cn(C2CC2)c2cc(N3CCNCC3)c(F)cc2c1=O` has an MIC of 0.125 µg/mL (Klebsiella aerogenes; DSM30053).
With `CN[C@H](CC(C)C)C(=O)N[C@H]1C(=O)N[C@@H](CC(N)=O)C(=O)N[C@H]2C(=O)N[C@H]3C(=O)N[C@H](C(=O)N[C@H](C(=O)O)c4cc(O)cc(O)c4-c4cc3ccc4O)[C@H](O)c3ccc(c(Cl)c3)Oc3cc2cc(c3O[C@@H]2O[C@H](CO)[C@@H](O)[C@H](O)[C@H]2O[C@H]2C[C@](C)(N)[C@H](O)[C@H](C)O2)Oc2ccc(cc2Cl)[C@H]1O` the MIC was 0.98 µg/mL (Streptococcus mutans; broth dilution; ATCC25175).
With `CNC(=O)c1cc(Oc2ccc(NC(=O)Nc3ccc(Cl)c(C(F)(F)F)c3)cc2)ccn1` the MIC was > 100 µM (Klebsiella aerogenes; DSM30053).
`CCCCCCC/C=C/C(=O)N1C(=O)/C(=C(/C)O)C(=O)C1CO` (stereo not drawn) gave an MIC of > 200 µg/mL (Stenotrophomonas maltophilia; ATCC13637).
The MIC of `O=C1NC(=S)S/C1=C\c1ccc(-c2ccc(N(c3ccccc3)c3ccccc3)cc2)c2ccccc12` is reported as 1000 µg/mL (Streptococcus mutans; broth dilution; ATCC25175).
With `CCCCCCC/C=C/C(=O)N1CC(=O)/C(=C(\C)O)C1=O` the MIC was 100 µg/mL (Stenotrophomonas maltophilia; ATCC13637).
For `O=C1NC(=S)S/C1=C\c1ccc(-c2ccc(N(c3ccccc3)c3ccccc3)cc2)cc1`, the MIC was 1000 µg/mL (Streptococcus pyogenes; broth dilution; ATCC19615).
